In ChEMBL document CHEMBL1149380, “Synthesis of thieno[2,3-b]pyridinones acting as cytoprotectants and as inhibitors of [3H]glycine binding to the N-methyl-D-aspartate (NMDA) receptor” (J Med Chem, 2006):

Tests used:
Glutamate NMDA receptor = test: Inhibition of [3H]glycine binding to NMDA receptor in rat brain membranes; assay type: cell membranes
Outline: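 [3H]glycine displaced from rat hippocampal membranes in presence of 10 µM glutamic acid; 4-5 inhibitor concentrations giving 20-90% inhibition of specific binding; Ki derived; number of experiments given per value.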

L cells = test: Cytotoxicity against mouse fibroblast L(tk-) cells transfected with human NMDA using LDH assay; assay type: functional, cell-based; settings: L929
Outline: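 Mouse L(tk-) fibroblast clone L12-G10 co-transfected with dexamethasone-inducible human NR1a/NR2A; seeded 15 × 10^3 cells/well, grown overnight, then receptor expression induced with 4 µM dexamethasone in Mg2+-free medium with 5% FCS (supplies glutamate and glycine) and 50 mM KCl. Compounds added at increasing, trypan-blue-verified nontoxic concentrations for 24 h. Cell death read as LDH release (INT formazan, 490 nm) relative to total LDH; four-parameter logistic fit for IC50.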

Rattus norvegicus [1] = test: Effect on brain tissue level after 6 min at 10mg/kg, iv; assay type: ADME, organism-based, Wistar; settings: in vivo, 0.1 h
Outline: (§1)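 Male Wistar rats given 10 mg/kg intravenously; plasma and brain tissue levels measured 6 min (n = 3) and 1 h (n = 3) after dosing; brain expressed as µmol/kg.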

Mus musculus [2] = test: Protection of mice against maximal e-shock after 30 min at 43 mg/kg; assay type: functional
Outline: (§2)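 Male Swiss mice, 10 per dose, dosed intraperitoneally (vehicle 8 parts DMSO, 10 parts H2O); doses spanned 0.3-100 mg/kg depending on compound. Maximal electroshock applied 30 or 60 min later; tonic hind limb extension scored as unprotected. Dose-response fitted to a hyperbolic function giving ID50.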

Rattus norvegicus [3] = test: Effect on brain tissue level after 1h at 10 mg/kg, iv; assay type: ADME, organism-based, Wistar; set-up: dose 10 mg/kg, route intravenous; settings: in vivo; outline: as §1
D(2) dopamine receptor = D(2) dopamine receptor (Rattus norvegicus, UniProt P61169); test: Displacement of [3H]raclopride from dopamine receptor D2 in rat striatal membrane; assay type: cell membranes, Striatum
Mus musculus [4] = test: Protection of mice against maximal e-shock at 30 mg/kg; assay type: functional; outline: as §2
Rattus norvegicus [5] = test: Effect on brain tissue level after 1h at 5 mg/kg, iv; assay type: ADME, organism-based, Wistar; set-up: dose 5 mg/kg, route intravenous; settings: in vivo
Outline: (§3)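 Male Wistar rats given 5 mg/kg intravenously; plasma and brain tissue levels measured at 6 min and 1 h, n = 3 per time; brain expressed as µmol/kg.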

Mus musculus [6] = test: Protection of mice against maximal e-shock at 0.7 mg/kg; assay type: functional; outline: as §2
Rattus norvegicus [7] = test: Effect on brain tissue level after 6 min at 5 mg/kg, iv; assay type: ADME, organism-based, Wistar; set-up: dose 5 mg/kg, route intravenous; settings: in vivo, 0.1 h; outline: as §3
Mus musculus [8] = test: Protection of mice against maximal e-shock after 30 min at 15.5 mg/kg; assay type: functional; outline: as §2
Mus musculus [9] = test: Protection of mice against maximal e-shock after 60 min at 13.5 mg/kg; assay type: functional; outline: as §2

D(2) dopamine receptor, sequence (P61169 whole entry): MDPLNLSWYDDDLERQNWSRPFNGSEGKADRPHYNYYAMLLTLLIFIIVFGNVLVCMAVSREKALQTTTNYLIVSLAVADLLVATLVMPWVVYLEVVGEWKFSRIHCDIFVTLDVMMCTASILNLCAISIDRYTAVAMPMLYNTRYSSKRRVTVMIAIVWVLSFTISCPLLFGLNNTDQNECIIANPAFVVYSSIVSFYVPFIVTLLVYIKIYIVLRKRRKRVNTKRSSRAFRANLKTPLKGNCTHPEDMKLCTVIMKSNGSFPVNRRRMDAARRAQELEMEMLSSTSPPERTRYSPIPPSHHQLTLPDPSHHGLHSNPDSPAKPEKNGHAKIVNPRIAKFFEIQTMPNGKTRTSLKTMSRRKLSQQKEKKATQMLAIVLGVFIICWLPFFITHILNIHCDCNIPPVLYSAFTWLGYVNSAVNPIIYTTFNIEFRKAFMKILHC

Row | SMILES | Ki (Glutamate NMDA receptor) | IC50 (L cells) | other results
1 | CC(C)c1csc2nc(O)c(-c3ccccc3)c(O)c12 | 1530 nM |  | 
2 | CCc1csc2nc(O)c(-c3cccc(Oc4ccccc4)c3)c(O)c12 | 179 nM | > 50000 nM | 
3 | Oc1nc2sc(Cl)c(C3CC3)c2c(O)c1-c1ccccc1 | 58 nM |  | 
4 | CCCc1c(Cl)sc2nc(O)c(-c3cccc(Oc4ccccc4)c3)c(O)c12 | 4.12 nM | 15900 nM | 
5 | Oc1nc2sc(Br)cc2c(O)c1-c1ccccc1 | 1770 nM |  | 
6 | Oc1nc2sc(Cl)c(C3CC3)c2c(O)c1-c1cccc(Oc2ccccc2)c1 | 9.5 nM |  | 
7 | CC(C)c1c(Cl)sc2nc(S)c(-c3cccc(Oc4ccccc4)c3)c(O)c12 | 139 nM |  | 
8 | Oc1nc2sc3c(c2c(O)c1-c1ccccc1)CCCC3 | 4300 nM |  | 
9 | COCc1csc2nc(O)c(-c3cccc(Oc4ccccc4)c3)c(O)c12 | 36 nM | 55800 nM | 
10 | Oc1nc2cscc2c(O)c1-c1ccccc1 | 26000 nM |  | 
11 | Oc1nc2sc3c(c2c(O)c1-c1cccc(Oc2ccccc2)c1)CCCC3 | 392 nM | > 30000 nM | 
12 | CC(C)c1c(Cl)sc2nc(O)c(-c3ccccc3)c(O)c12 | 6.6 nM |  | 
13 | CC(C)c1c(Cl)sc2nc(O)c(-c3cccc(Oc4ccccc4)c3)c(O)c12 | 1.46 nM | 5200 nM | brain level (Rattus norvegicus [1]): 3.5 µmol/kg; Activity (Mus musculus [2]): 50%; brain level (Rattus norvegicus [3]): 0.28 µmol/kg
14 | OCc1c(Cl)sc2nc(O)c(-c3cccc(Oc4ccccc4)c3)c(O)c12 | 69 nM |  | 
15 | Cc1cc2c(O)c(-c3ccccc3)c(O)nc2s1 | 9500 nM |  | 
16 | CCC(C)c1c(Cl)sc2nc(O)c(-c3cccc(Oc4ccccc4)c3)c(O)c12 (centres undefined) | 2 nM | 7900 nM | 
17 | NCCc1c(Cl)sc2[nH]c(=O)c(-c3cccc(Oc4ccccc4)c3)c(O)c12 | 16500 nM |  | IC50 (D(2) dopamine receptor): > 30000 nM
18 | CC(C)(C)c1c(Cl)sc2nc(O)c(-c3cccc(Oc4ccccc4)c3)c(O)c12 | 3.3 nM | 15500 nM | 
19 | Oc1nc2sc(Cl)c(C3CCCCC3)c2c(O)c1-c1cccc(Oc2ccccc2)c1 | > 30000 nM | > 50000 nM | 
20 | CCc1csc2nc(O)c(-c3ccccc3)c(O)c12 | 530 nM |  | 
21 | CCc1c(Cl)sc2nc(O)c(-c3ccccc3)c(O)c12 | 8.9 nM |  | 
22 | CCc1c(Br)sc2nc(O)c(-c3ccccc3)c(O)c12 | 10.5 nM |  | 
23 | CC(C)c1c(Cl)sc2nc(S)c(-c3ccccc3)c(O)c12 | 890 nM |  | 
24 | Cc1csc2nc(O)c(-c3ccccc3)c(O)c12 | 8300 nM |  | 
25 | Oc1nc2scc(C3CC3)c2c(O)c1-c1ccccc1 | 4750 nM |  | 
26 | Oc1nc2ccsc2c(O)c1-c1ccccc1 | 97500 nM |  | 

Row | SMILES | Ki (Glutamate NMDA receptor) | IC50 (L cells) | other results
27 | CCC(C)c1csc2nc(O)c(-c3cccc(Oc4ccccc4)c3)c(O)c12 (centres undefined) | 96 nM | > 50000 nM | 
28 | Oc1nc2sc3c(c2c(O)c1-c1cccc(Oc2ccccc2)c1)CCCS3 | 37 nM | > 250000 nM | 
29 | Oc1nc2sc(Cl)cc2c(O)c1-c1cccc(Oc2ccccc2)c1 | 16.6 nM | 15400 nM | Activity (Mus musculus [4]): 10%
30 | O=c1[nH]c2cc(Cl)ccc2c(O)c1-c1ccccc1 | 151 nM |  | 
31 | O=c1[nH]c2cc(Cl)ccc2c(O)c1-c1cccc(Oc2ccccc2)c1 | 1.4 nM |  | brain level (Rattus norvegicus [5]): 1.4 µmol/kg; Activity (Mus musculus [6]): 50%; brain level (Rattus norvegicus [7]): 5.5 µmol/kg
32 | O=c1[nH]c2ccccc2c(O)c1-c1ccccc1 | 12200 nM |  | 
33 | CCc1cc2c(O)c(-c3ccccc3)c(O)nc2s1 | 3100 nM |  | 
34 | COCc1c(Cl)sc2nc(O)c(-c3cccc(Oc4ccccc4)c3)c(O)c12 | 1.6 nM | 15700 nM | Activity (Mus musculus [4]): 30%
35 | Cc1sc2nc(O)c(-c3ccccc3)c(O)c2c1C | 1270 nM |  | 
36 | Oc1nc2sc3c(c2c(O)c1-c1cccs1)CCCC3 | 23100 nM |  | 
37 | Cc1c(Br)sc2nc(O)c(-c3ccccc3)c(O)c12 | 390 nM |  | 
38 | CC1=C(CN)SC2NC(=O)C(c3cccc(Oc4ccccc4)c3)=C(O)C12 (centres undefined) | 1980 nM |  | 
39 | Cc1c(Cl)sc2nc(O)c(-c3cccc(Oc4ccccc4)c3)c(O)c12 | 23 nM | > 200000 nM | 
40 | NCCc1c(Cl)sc2nc(O)c(-c3ccccc3)c(O)c12 | 4550 nM |  | IC50 (D(2) dopamine receptor): > 10000 nM
41 | Cc1cc2c(O)c(-c3cccs3)c(O)nc2s1 | 22700 nM |  | 
42 | Cc1csc2nc(O)c(-c3cccs3)c(O)c12 | 34000 nM |  | 
43 | CCC(C)c1csc2nc(O)c(-c3ccccc3)c(O)c12 (centres undefined) | 940 nM |  | 
44 | Oc1nc2sc3c(c2c(O)c1-c1cccc(Oc2ccccc2)c1)CCC3 | 118 nM |  | 
45 | CCCCCCc1c(Cl)sc2nc(O)c(-c3cccc(Oc4ccccc4)c3)c(O)c12 | 80 nM | > 50000 nM | 
46 | Cc1csc2nc(O)c(-c3cccc(Oc4ccccc4)c3)c(O)c12 | 330 nM | > 250000 nM | 
47 | CCC(C)c1c(Cl)sc2nc(O)c(-c3ccccc3)c(O)c12 (centres undefined) | 5.8 nM |  | 
48 | CCc1c(Cl)sc2nc(O)c(-c3cccc(Oc4ccccc4)c3)c(O)c12 | 1.11 nM |  | Activity (Mus musculus [8]): 50%; Activity (Mus musculus [9]): 50%
49 | Cc1c(Cl)sc2nc(O)c(-c3ccccc3)c(O)c12 | 267 nM |  | 
50 | Oc1nc2sccc2c(O)c1-c1cccc(Oc2ccccc2)c1 | 368 nM | 89200 nM | 
51 | Oc1nc2sccc2c(O)c1-c1ccccc1 | 16400 nM |  | 
